These results are taken from paper PMC11638873 (Molecular Therapy, 2024).

Values joined by “and” are separate entries in the source; they are usually repeats but may differ in a detail not shown here. Identical values can stand only once.

The subject of data set [1] is human liver microsomes (CYP, UGT). The data set is described as follows: In vitro metabolism on human liver microsomes. The class given is in vitro ADME. The conditions noted are these: for glucuronate metabolite detection after HLM incubation: with cofactors for UGT activity. A digest of the protocol: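 Test compound (1 mM) incubated at 37 °C with pooled HLMs from 50 donors of both sexes (20 mg protein/mL). Buffer was 100 mM potassium phosphate or 100 mM Tris-HCl, pH 7.4, each with 20 mM NADPH. Reactions stopped with acetonitrile at 0, 5, 30 and 60 min; supernatant analysed by HPLC-MS. % remaining vs 0 min; mean ± SEM; one-way ANOVA vs time 0.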
(Liver microsomes are vesicles of endoplasmic reticulum, rich in cytochrome P450 enzymes.)

A short description of data set [2]: Biodistribution study after single oral dose in wild-type C57BL/6 mice. The class given is in vivo, mouse. The conditions noted are these: 60 mg/kg single oral dose.
Data set [3] concerns CFTR (G542X nonsense mutation). In kind it is in vivo, mouse. As to conditions: 60 mg/kg daily oral, 15 days. The method, boiled down: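 G542X homozygous mice (n = 5, genotyped by allele-specific PCR) gavaged daily from P21 for 15 days; 3 WT and 3 mutant mice given water as vehicle. Lung RNA (20–25 mg tissue) for real-time RT-PCR. Lung protein (40 mg tissue, RIPA plus 1% protease inhibitors, Bradford) for western blot, normalized to tubulin and negative control. Triplicate per mouse; mean ± SEM; two-way ANOVA vs untreated mutant.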

The format of data set [4] is in vivo, mouse. The conditions noted are these: 60 mg/kg daily oral. A digest of the protocol: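 Homozygous G542X mice were dosed orally once daily from P21 for 15 days. Controls were 3 WT and 3 mutant mice given water. Afterwards, isolated tissues from each group were stained with hematoxylin and eosin to check for tissue damage.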
The conditions of data set [5]: cited from earlier work.
Data set [6] has as its system premature termination codons (PTCs) / natural termination codons (NTCs). The conditions noted are these: cited from earlier work.

As to `O=C(O)c1cccc(-c2noc(-c3ccccc3F)n2)c1` [PTC124, reference compound], the “metabolic consumption after HLM incubation” value in data set [1] (after 60 min, HLM condition not specified) was found to be 46.25%. The “glucuronate metabolite detection after HLM incubation” value in data set [1] is on record as “glucuronate derivative was the primary metabolite detected”.

Regarding `CC(=O)Nc1noc(C)n1` [NV848, N-(5-methyl-1,2,4-oxadiazol-3-yl)acetamide], the “metabolic stability in HLM compared to PTC124” value in data set [1] (CYP, UGT and other liver microsome enzymes) is given as “higher metabolic stability compared to PTC124”. Moreover, the “consumption after HLM incubation” value in data set [1] (after 60 min, CYP-DPBS condition) is listed as 14.62%; in data set [1] (after 60 min, CYP-Tris condition) it was 5.27%; in data set [1] (after 60 min, CYP/UGT-DPBS condition) it was 5.65%; in data set [1] (after 60 min, CYP/UGT-Tris condition), 13.04%. Besides, in data set [1], the “glucuronate metabolite detection after HLM incubation” value is given as “no glucuronate metabolites were detected”. The “last detection in lungs” value in data set [2] amounted to 2 h. Also, the “concentration in kidneys (individual mice)” value in data set [2] (45 min, found in two mice) is 145 ng/g and 794 ng/g. For the same compound, the concentration in pancreas entry in data set [2] (45 min to 2 h) is recorded as “stable concentrations from 45 min to 2 h”. The average plasma concentration in data set [2] (24 h) is on record as 0.06 g/mL. Besides, in data set [3] (CFTR G542X/G542X mice, vs untreated mutant), the “lung CFTR mRNA expression (real-time RT-PCR)” value is recorded as “increase in CFTR mRNA expression”. Besides, in data set [3] (mouse M2), the “CFTR detection in lung sections (IHC), apical membranes of pulmonary ducts” value is reported as “intensity similar to CFTR^WT”. Moreover, the “tissue damage after chronic administration (H&E staining)” value in data set [4] (15 days) is reported as “no signs of tissue damage”. The “tolerability of oral treatment for 2 weeks” value in data set [4] (CFTR G542X/G542X mice) was “well tolerated in mice and did not cause toxicity”. In data set [5], the tolerability in vivo result is reported as “good tolerability in vivo”. Also, in data set [6], the “specificity for PTCs” value is reported as “specificity for PTCs without interfering with NTCs”.
